Experimental data as given in paper PMC8463269 (Acta Pharmaceutica Sinica. B, 2021).
Read-outs that look alike come from different tables or passages of the source. Where a SMILES comes first, the peptide text is derived from it. Bridges are numbered along the chain shown (N, C = ends). [ ]: non-standard residue; d: D form. S5 = C=CCCC[C@](C)(N)C(=O)O

What was measured:
KRAS^G12C protein = KRAS^G12C protein (Homo sapiens, UniProt P01116, G12C); experiment: Bio-Layer Interferometry; type: binding
How it was run: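 The biotinylated protein was captured on SSA sensors in an Octet RED 96. Test peptides were run at various concentrations, and KD was calculated from the binding kinetics.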

H358 cells [1] = experiment: Cell viability, CCK8 assay; type: cell-based; settings: read-out: IC50, H358 cell viability, n = 3
How it was run: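 H358 cells in RPMI-1640 with 10% FBS were plated overnight, then incubated with diluted series of test peptide for 24 h, or 36, 48 and 72 h. CCK8 reagent was added for 1 h at 37 °C and absorbance read at 450 nm. Mean ± SD of three independent experiments.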

[2] = Plasma stability in rat plasma; type: in vitro ADME, Sprague–Dawley rats; settings: 1300 μg/mL, 0 min, HPLC
How it was run: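 Heparinised blood was drawn from the femoral artery of Sprague–Dawley rats and centrifuged at 4 °C, 4000 r/min for 10 min to give plasma. Plasma spiked with test peptide was incubated at 37 °C. Aliquots were precipitated in 3 volumes of methanol–acetonitrile (50:50), vortexed and centrifuged, and the supernatant was analysed by C18 RP-HPLC with a 0.1% TFA water/acetonitrile gradient.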

[3] = Circular dichroism spectroscopy, α-helicity; type: physicochemical; settings: CD, 0.3 mg/mL in 1×PBS pH 7.4, 25 °C, 190–260 nm, average of three readings
How it was run: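 Spectra were taken in a 1.0 mm path quartz cell with 1 nm bandwidth, 50 nm/min scan speed and 1 s response time. Peptide was also run in PBS with 50% trifluoroethanol. Spectra were converted to mean residue ellipticity (deg·cm²/dmol) versus wavelength.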

[4] = target: hexahistidine-tagged recombinant human KRAS^G12C (human) (UniProt P01116); experiment: BLI
caspase 3 = experiment: Western blot, caspase 3 expression in H358 cells; type: cell-based; settings: H358 cells, 0, 5, 10, 20 μmol/L, 24 h
How it was run: (§1)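 H358 cells treated with test peptide for 24 h were lysed on ice for 1 h in buffer with phosphatase inhibitor cocktail and PMSF. Proteins were separated by SDS-PAGE and transferred to PVDF. Membranes were incubated with primary antibody at 4 °C overnight, then HRP goat anti-rabbit IgG for 100 min, and imaged by chemiluminescence. GAPDH was probed alongside.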

trypsin = experiment: Enzymatic degradation by trypsin; type: in vitro ADME; settings: 150 μg/mL peptide, 3 μg/mL trypsin, NH4HCO3 buffer, 37 °C, HPLC, n = 3
How it was run: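 Test peptide was digested with trypsin or chymotrypsin (peptide:enzyme weight ratio 50:1) in NH4HCO3 buffer at 37 °C. Samples were taken at 0, 30 min and 1, 2, 6, 12 and 24 h and quenched with 1% (v/v) formic acid. Analysis was by C18 RP-HPLC with a 0.1% TFA water/acetonitrile gradient (20→90% B over 30 min, 1 mL/min).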

H358 cells [5] = experiment: Annexin V-FITC apoptosis assay by flow cytometry; type: cell-based; settings: 24 h, control 36.42%
[6] = system: cyclin-dependent kinase 1 (CDK1); experiment: Western blot, CDK1 expression in H358 cells; type: cell-based; settings: H358 cells, 0, 5, 10, 20 μmol/L, 24 h
How it was run: as §1

cyclin B1 = experiment: Western blot, cyclin B1 expression in H358 cells; type: cell-based; settings: H358 cells, 0, 5, 10, 20 μmol/L, 24 h
How it was run: as §1

BAX = experiment: Western blot, BAX expression in H358 cells; type: cell-based; settings: H358 cells, 0, 5, 10, 20 μmol/L, 24 h
How it was run: as §1

circular dichroism = settings: PBS; pH 7.4; 25 °C; 0.3 mg/mL
BCL-2 = experiment: Western blot, BCL-2 expression in H358 cells; type: cell-based; settings: H358 cells, 0, 5, 10, 20 μmol/L, 24 h
How it was run: as §1

H358 cells [7] = experiment: Cell cycle analysis by flow cytometry; type: cell-based; settings: 24-h treatment, highest concentration of the series, control 16.76%

Q: Which Kd (KRAS^G12C protein) does the source give for CC[C@H](C)[C@H](NC(=O)CNC(C)=O)C(=O)N[C@@]1(C)CCCC=CCCC[C@@](C)(C(=O)N[C@@H](CC(C)C)C(=O)N[C@@H](CCCCN)C(N)=O)NC(=O)[C@H](CC(N)=O)NC(=O)[C@H]([C@@H](C)O)NC(=O)[C@H](CC(C)C)NC1=O [Peptide 4] (Ac-GI[S5]LTN[S5]LK-NH2; staple 3-7) here?
A: The Kd was 25 µM.

Q: What about the kon (KRAS^G12C protein) of the same compound?
A: The kon was 97.6 M⁻¹ s⁻¹.

Q: With CC[C@H](C)[C@H](NC(=O)CNC(=O)[C@H](Cc1ccccc1)NC(=O)[C@H](Cc1ccccc1)NC(=O)[C@H](CCCNC(=N)N)NC(=O)[C@H](CCCNC(=N)N)NC(C)=O)C(=O)N[C@@]1(C)CCCC=CCCC[C@@](C)(C(=O)N[C@@H](CC(C)C)C(=O)N[C@@H](CCCCN)C(=O)N[C@H](C(=O)N[C@@H](CCC(=O)O)C(=O)N[C@@H](CCC(=O)O)C(=O)NCC(=O)N[C@@H](CC(N)=O)C(N)=O)[C@@H](C)O)NC(=O)[C@H](CC(N)=O)NC(=O)[C@H]([C@@H](C)O)NC(=O)[C@H](CC(C)C)NC1=O [Peptide 1, reference compound] as the compound, how does the IC50 (H358 cells [1]; CCK8, 24-h incubation) read?
A: Its IC50 is 21.2 µM.

Q: What about the “plasma stability, characteristic peak in the chromatogram” value [2] of the same compound?
A: Its value is “No characteristic peaks were observed”.

Q: What about the Kd (KRAS^G12C protein) of the same compound?
A: The Kd was 58.3 µM.

Q: What about the kon (KRAS^G12C protein) of the same compound?
A: The kon was 14800 M⁻¹ s⁻¹.

Q: What about the “α-helicity in PBS” value [3] of the same compound?
A: Its value is 16.20%.

Q: Which kon (KRAS^G12C protein) does the source give for CC[C@H](C)[C@H](NC(C)=O)C(=O)N[C@@]1(C)CCCC=CCCC[C@@](C)(C(=O)N[C@@H](CC(C)C)C(N)=O)NC(=O)[C@H](CC(N)=O)NC(=O)[C@H]([C@@H](C)O)NC(=O)[C@H](CC(C)C)NC1=O [Peptide 5] (Ac-I[S5]LTN[S5]L-NH2; staple 2-6) here?
A: The kon was 3.12 M⁻¹ s⁻¹.

Q: What about the Kd (KRAS^G12C protein; BLI, dissociation rate constant) of the same compound?
A: Its Kd is 1.06 s⁻¹.

Q: What does the source list for CC(=O)N[C@@]1(C)CCCC=CCCC[C@@](C)(C(=O)N[C@@H](CC(C)C)C(=O)N[C@@H](CCCCN)C(=O)N[C@H](C(N)=O)[C@@H](C)O)NC(=O)[C@H](CC(N)=O)NC(=O)[C@H]([C@@H](C)O)NC(=O)[C@H](CC(C)C)NC1=O [Peptide 8] (Ac-[S5]LTN[S5]LKT-NH2; staple 1-5)?
A: Kd (KRAS^G12C protein): 29.1 µM; kon (KRAS^G12C protein): 1750 M⁻¹ s⁻¹

Q: With CC(=O)N[C@@]1(C)CCCC=CCCC[C@@](C)(C(N)=O)NC(=O)[C@H](CC(N)=O)NC(=O)[C@H]([C@@H](C)O)NC(=O)[C@H](CC(C)C)NC1=O [Peptide 6] (Ac-[S5]LTN[S5]-NH2; staple 1-5) as the compound, how does the kon (KRAS^G12C protein) read?
A: The kon was 3.22 M⁻¹ s⁻¹.

Q: What does the source list for CC[C@H](C)[C@H](NC(C)=O)C(=O)N[C@@]1(C)CCCC=CCCC[C@@](C)(C(=O)N[C@@H](CC(C)C)C(=O)N[C@@H](CCCCN)C(=O)N[C@H](C(N)=O)[C@@H](C)O)NC(=O)[C@H](CC(N)=O)NC(=O)[C@H]([C@@H](C)O)NC(=O)[C@H](CC(C)C)NC1=O [Peptide 7] (Ac-I[S5]LTN[S5]LKT-NH2; staple 2-6)?
A: Kd (KRAS^G12C protein): 87.2 µM; kon (KRAS^G12C protein): 64.7 M⁻¹ s⁻¹; α-helicity in PBS [3]: 17.90%

Q: With CC[C@H](C)[C@H](NC(=O)CNC(=O)[C@H](Cc1ccccc1)NC(=O)[C@H](Cc1ccccc1)NC(C)=O)C(=O)N[C@@]1(C)CCCC=CCCC[C@@](C)(C(=O)N[C@@H](CC(C)C)C(=O)N[C@@H](CCCCN)C(=O)N[C@H](C(=O)N[C@@H](CCC(=O)O)C(N)=O)[C@@H](C)O)NC(=O)[C@H](CC(N)=O)NC(=O)[C@H]([C@@H](C)O)NC(=O)[C@H](CC(C)C)NC1=O [Peptide 2] (Ac-FFGI[S5]LTN[S5]LKTE-NH2; staple 5-9) as the compound, how does the Kd (KRAS^G12C protein) read?
A: Its Kd is 21.7 µM.

Q: And the kon (KRAS^G12C protein)?
A: The kon was 43600 M⁻¹ s⁻¹.

Q: With CC[C@H](C)[C@H](NC(=O)CNC(=O)[C@H](Cc1ccccc1)NC(C)=O)C(=O)N[C@@]1(C)CCCC=CCCC[C@@](C)(C(N)=O)NC(=O)[C@H](CC(N)=O)NC(=O)[C@H]([C@@H](C)O)NC(=O)[C@H](CC(C)C)NC1=O [Peptide 10] (Ac-FGI[S5]LTN[S5]-NH2; staple 4-8) as the compound, how does the Kd (KRAS^G12C protein) read?
A: The Kd was 131 µM.

Q: What about the kon (KRAS^G12C protein) of the same compound?
A: Its kon is 294 M⁻¹ s⁻¹.

Q: With SAH-SOS1A (peptide 1) as the compound, how does the koff [4] read?
A: Its koff is 0.862 s⁻¹.

Q: For CC[C@H](C)[C@H](NC(=O)CNC(=O)[C@H](Cc1ccccc1)NC(C)=O)C(=O)N[C@@]1(C)CCCC=CCCC[C@@](C)(C(=O)N[C@@H](CC(C)C)C(N)=O)NC(=O)[C@H](CC(N)=O)NC(=O)[C@H]([C@@H](C)O)NC(=O)[C@H](CC(C)C)NC1=O [Peptide 9] (Ac-FGI[S5]LTN[S5]L-NH2; staple 4-8), which Kd (KRAS^G12C protein) is on record?
A: The Kd was 64.9 µM.

Q: What about the kon (KRAS^G12C protein) of the same compound?
A: Its kon is 1630 M⁻¹ s⁻¹.

Q: With CC[C@H](C)[C@H](NC(=O)CNC(=O)[C@H](Cc1ccccc1)NC(C)=O)C(=O)N[C@@]1(C)CCCC=CCCC[C@@](C)(C(=O)N[C@@H](CC(C)C)C(=O)N[C@@H](CCCCN)C(=O)N[C@H](C(N)=O)[C@@H](C)O)NC(=O)[C@H](CC(N)=O)NC(=O)[C@H]([C@@H](C)O)NC(=O)[C@H](CC(C)C)NC1=O [Peptide 3] (Ac-FGI[S5]LTN[S5]LKT-NH2; staple 4-8) as the compound, how does the “caspase 3 expression” value (caspase 3) read?
A: Its value is “increased”.

Q: And the “percentage of trypsin hydrolysate (g) of the peptide” value (trypsin; 12 h)?
A: Its value is 78%.

Q: What about the “percentage of trypsin hydrolysate (g) of the peptide” value (trypsin; 24 h) of the same compound?
A: The value was 34%.

Q: What about the “proportion of apoptotic cells (Q2 + Q3)” value (H358 cells [5]; 2.5 μmol/L) of the same compound?
A: The value was 56.63%.

Q: What about the “proportion of apoptotic cells (Q2 + Q3)” value (H358 cells [5]; 10 μmol/L) of the same compound?
A: Its value is 61.40%.

Q: What about the “proportion of apoptotic cells (Q2 + Q3)” value (H358 cells [5]; 20 μmol/L) of the same compound?
A: The value was 70.70%.

Q: And the CDK1 expression [6]?
A: Its CDK1 expression is “significantly downregulated”.

Q: And the “cyclin B1 expression” value (cyclin B1)?
A: The value was “significantly downregulated”.

Q: And the “pro-apoptotic BAX protein expression” value (BAX)?
A: The value was “insignificant effect”.

Q: And the IC50 (H358 cells [1]; CCK8, 24-h incubation)?
A: Its IC50 is 15.7 µM.

Q: And the IC50 (H358 cells [1]; CCK8, 36-h incubation)?
A: The IC50 was 7.55 µM.

Q: And the IC50 (H358 cells [1]; CCK8, 48-h incubation)?
A: Its IC50 is 5.75 µM.

Q: What about the IC50 (H358 cells [1]; CCK8, 72-h incubation) of the same compound?
A: Its IC50 is 6.68 µM.

Q: What about the helicity (circular dichroism) of the same compound?
A: The helicity was 18.9%.

Q: What about the “anti-apoptotic BCL-2 protein expression” value (BCL-2) of the same compound?
A: Its value is “obviously inhibited”.

Q: And the kon (KRAS^G12C protein)?
A: Its kon is 4600 M⁻¹ s⁻¹.

Q: And the “α-helicity in PBS” value [3]?
A: The value was 18.93%.

Q: What about the “percentage of cells in the G2/M” value (H358 cells [7]) of the same compound?
A: The value was 49.79%.
